Values after ≈ are worked out from the molar mass of the structure shown. Some results are limits rather than exact numbers.

The subject of assay [1] is Providencia rettgeri. The assay can be described thus: In vitro antibacterial activity against Providencia rettgeri strain 21203. The format is functional. The essentials: (§1)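 MIC by serial twofold dilution of compound in Mueller-Hinton agar. The agar surface or broth was inoculated with a suitably diluted 18-24-h broth culture, then incubated at 37 °C for 17 h. MIC was read as the lowest concentration inhibiting visible growth.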

The subject of another assay is Enterococcus faecalis. The assay is described as follows: In vitro antibacterial activity against Streptococcus faecalis strain 20688. The assay is classed as functional. Put shortly:
as §1

Assay [2] relates to Klebsiella pneumoniae. The assay is described as follows: In vitro antibacterial activity against Klebsiella pneumoniae strain 20468. The assay is classed as functional. The essentials:
as §1

Assay [3] concerns Escherichia coli. The assay can be described thus: In vitro antibacterial activity against Escherichia coli strain 15119. The assay is classed as functional. The essentials: as §1
Assay [4] concerns Enterobacter cloacae. The assay is described as follows: In vitro antibacterial activity against Enterobacter cloacae strain 9656. The format is functional. The essentials:
as §1

Assay [5] deals with Staphylococcus aureus. The assay can be described thus: In vitro antibacterial activity against Staphylococcus aureus strain 9537 + 50% serum. The assay is classed as functional. The essentials:
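Serial twofold dilution MIC with 50% human serum present. Mueller-Hinton agar or broth was inoculated with a suitably diluted 18-24-h broth culture and incubated at 37 °C for 17 h. The endpoint was the lowest concentration that stopped visible growth.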

The subject of assay [6] is Staphylococcus aureus. The assay is described as follows: In vitro antibacterial activity against Staphylococcus aureus strain 9606 (Penicillin resistant). The format is functional. The essentials: (§2)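 MIC by serial twofold dilution in Mueller-Hinton agar. Agar surface or broth inoculated with a suitably diluted 18-24-h broth culture. Plates and broth tubes incubated at 37 °C for 17 h. MIC taken as the lowest concentration that inhibited visible growth.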

Assay [7] concerns Enterobacter cloacae. The assay can be described thus: In vitro antibacterial activity against Enterobacter cloacae strain 9659. The assay is classed as functional. The essentials:
as §1

In the next assay the test system is Morganella morganii. The assay can be described thus: In vitro antibacterial activity against Morganella morganii strain 15153. The format is functional. Put shortly:
as §1

In assay [8] the test system is Staphylococcus aureus. The assay is described as follows: In vitro antibacterial activity against Staphylococcus aureus strain 9537. The format is functional. Put shortly: as §2
A further assay deals with Streptococcus pyogenes. The assay can be described thus: In vitro antibacterial activity against Streptococcus pyogenes strain 9604. The assay is classed as functional. Put shortly:
as §1

In the next assay the test system is Serratia marcescens. The assay is described as follows: In vitro antibacterial activity against Serratia marcescens strain 20019. The assay is classed as functional. Put shortly:
as §1

A further assay concerns Streptococcus pneumoniae. The assay is described as follows: In vitro antibacterial activity against Streptococcus pneumoniae strain 9585. The format is functional. Put shortly:
as §1

Assay [9] deals with Escherichia coli. The assay is described as follows: In vitro antibacterial activity against Escherichia coli strain 20341. The assay is classed as functional. Put shortly: as §1
Assay [10] has as its system Klebsiella pneumoniae. The assay can be described thus: In vitro antibacterial activity against Klebsiella pneumoniae strain 15130. The format is functional. Put shortly: as §1
Assay [11] relates to Proteus mirabilis. The assay is described as follows: In vitro antibacterial activity against Proteus mirabilis strain 9900. The format is functional. The essentials: as §1
Assay [12] concerns Proteus mirabilis. The assay is described as follows: In vitro antibacterial activity against Proteus mirabilis strain 9716. The assay is classed as functional. The essentials:
as §1

Assay [13] has as its system Providencia rettgeri. The assay can be described thus: In vitro antibacterial activity against Providencia rettgeri strain 21203.

As a reminder, the MIC is the smallest concentration in the dilution series that meets the test's criterion for growth inhibition. With `CO/N=C(/C(=O)NC1C(=O)N2C(C(=O)O)=C(C)/C(=C/C(=O)OC)SC12)c1csc(N)n1.O=C(O)C(F)(F)F` (stereo unspecified), the MIC was 32 µg/mL in the assay on Providencia rettgeri [1]; 63 µg/mL in the assay on Enterococcus faecalis; 32 µg/mL in the assay on Klebsiella pneumoniae [2]; 2 µg/mL with Escherichia coli [3]; above 125 µg/mL in the assay with Enterobacter cloacae [4]; 125 µg/mL in the assay on Staphylococcus aureus [5]. The MIC is 4 µg/mL in the assay on Staphylococcus aureus [6]; above 125 µg/mL against Enterobacter cloacae [7]; above 125 µg/mL in the assay with Morganella morganii; 2 µg/mL in the assay on Staphylococcus aureus [8]; 0.016 µg/mL in the assay with Streptococcus pyogenes; above 125 µg/mL against Serratia marcescens. Moreover, the MIC was 0.016 µg/mL in the assay with Streptococcus pneumoniae; 2 µg/mL against Escherichia coli [9]; 16 µg/mL against Klebsiella pneumoniae [10]; 2 µg/mL against Proteus mirabilis [11]; 16 µg/mL with Proteus mirabilis [12].
As for `COC(=O)/C=C1\SC2C(NC(=O)C(N)c3ccccc3)C(=O)N2C(C(=O)O)=C1C.O=C(O)C(F)(F)F` (stereo unspecified), the minimal inhibitory concentration (MIC) in the assay on Providencia rettgeri [1] was above 125 µg/mL; in the assay on Enterococcus faecalis it was 63 µg/mL; with Klebsiella pneumoniae [2] it was above 125 µg/mL; with Escherichia coli [3], above 125 µg/mL; against Enterobacter cloacae [4] it was above 125 µg/mL; with Staphylococcus aureus [5], 32 µg/mL. The MIC in the assay with Staphylococcus aureus [6] is above 125 µg/mL; in the assay on Enterobacter cloacae [7], above 125 µg/mL; against Morganella morganii, above 125 µg/mL; against Staphylococcus aureus [8], 1 µg/mL; against Streptococcus pyogenes, 0.025 µg/mL; with Serratia marcescens, above 125 µg/mL. Also, the minimum inhibitory concentration (MIC) against Streptococcus pneumoniae is 0.13 µg/mL; in the assay on Escherichia coli [9], above 125 µg/mL; against Klebsiella pneumoniae [10] it was above 125 µg/mL; against Proteus mirabilis [11], above 125 µg/mL; in the assay on Proteus mirabilis [12], above 125 µg/mL.
Consider `CO/N=C(/C(=O)NC1C(=O)N2C(C(=O)O)=C(C)/C(=C/C(=O)OC)SC12)c1ccco1` (stereo unspecified), for which the MIC with Providencia rettgeri [1] was 32 µg/mL (≈ 73.5 µM); against Enterococcus faecalis, 32 µg/mL (≈ 73.5 µM); in the assay on Klebsiella pneumoniae [2] it was above 125 µg/mL; against Escherichia coli [3] it was 16 µg/mL (≈ 36.7 µM); in the assay on Enterobacter cloacae [4] it was 63 µg/mL (≈ 145 µM); with Staphylococcus aureus [5] it was 63 µg/mL. Further, the minimum inhibitory concentration (MIC) was 4 µg/mL (≈ 9.19 µM) with Staphylococcus aureus [6]; above 125 µg/mL in the assay with Enterobacter cloacae [7]; 63 µg/mL (≈ 145 µM) in the assay on Morganella morganii; 2 µg/mL (≈ 4.59 µM) with Staphylococcus aureus [8]; 0.25 µg/mL (≈ 0.574 µM) against Streptococcus pyogenes; above 125 µg/mL against Serratia marcescens. In addition, the MIC with Streptococcus pneumoniae is 0.25 µg/mL (≈ 0.574 µM); against Escherichia coli [9] it was 63 µg/mL (≈ 145 µM); in the assay on Klebsiella pneumoniae [10], 16 µg/mL (≈ 36.7 µM); in the assay with Proteus mirabilis [11] it was 4 µg/mL (≈ 9.19 µM); with Proteus mirabilis [12], 4 µg/mL (≈ 9.19 µM).
`COC(=O)/C=C1\SC2C(NC(=O)C(O)c3ccccc3)C(=O)N2C(C(=O)O)=C1C` (stereo unspecified): the MIC was above 125 µg/mL against Providencia rettgeri [1]; 16 µg/mL (≈ 38.2 µM) in the assay with Enterococcus faecalis; above 125 µg/mL in the assay on Klebsiella pneumoniae [2]; above 125 µg/mL in the assay with Escherichia coli [3]; above 125 µg/mL in the assay on Enterobacter cloacae [4]; 32 µg/mL in the assay on Staphylococcus aureus [5]. In addition, the MIC was above 125 µg/mL against Staphylococcus aureus [6]; above 125 µg/mL in the assay with Enterobacter cloacae [7]; above 125 µg/mL with Morganella morganii; 0.5 µg/mL (≈ 1.19 µM) in the assay on Staphylococcus aureus [8]; 0.25 µg/mL (≈ 0.597 µM) against Streptococcus pyogenes; above 125 µg/mL in the assay with Serratia marcescens. In addition, the MIC was 0.25 µg/mL (≈ 0.597 µM) with Streptococcus pneumoniae; above 125 µg/mL in the assay on Escherichia coli [9]; above 125 µg/mL against Klebsiella pneumoniae [10]; 63 µg/mL (≈ 151 µM) in the assay with Proteus mirabilis [11]; above 125 µg/mL against Proteus mirabilis [12].
Regarding `COC(=O)/C=C1\SC2C(NC(=O)Cc3cccs3)C(=O)N2C(C(=O)O)=C1COC(C)=O` (stereo unspecified), the MIC against Providencia rettgeri [1] is above 125 µg/mL; in the assay with Enterococcus faecalis, 4 µg/mL (≈ 8.57 µM); against Klebsiella pneumoniae [2], 63 µg/mL (≈ 135 µM); with Escherichia coli [3] it was 125 µg/mL (≈ 268 µM); against Enterobacter cloacae [4], above 125 µg/mL; in the assay with Staphylococcus aureus [5], 63 µg/mL. Further, the MIC was 2 µg/mL (≈ 4.29 µM) with Staphylococcus aureus [6]; above 125 µg/mL in the assay on Enterobacter cloacae [7]; above 125 µg/mL against Morganella morganii; 2 µg/mL (≈ 4.29 µM) against Staphylococcus aureus [8]; 0.5 µg/mL (≈ 1.07 µM) in the assay on Streptococcus pyogenes; above 125 µg/mL against Serratia marcescens. The MIC was 0.13 µg/mL (≈ 0.279 µM) in the assay on Streptococcus pneumoniae; above 125 µg/mL against Escherichia coli [9]; above 125 µg/mL against Klebsiella pneumoniae [10]; 125 µg/mL (≈ 268 µM) with Proteus mirabilis [11]; 125 µg/mL (≈ 268 µM) in the assay on Proteus mirabilis [12].
For the molecule `COC(=O)/C=C1\SC2C(NC(=O)Cc3cccs3)C(=O)N2C(C(=O)O)=C1C` (stereo unspecified), the MIC against Providencia rettgeri [1] is 63 µg/mL (≈ 154 µM); against Enterococcus faecalis it was 2 µg/mL (≈ 4.9 µM); in the assay with Klebsiella pneumoniae [2], above 125 µg/mL; in the assay with Escherichia coli [3] it was 63 µg/mL (≈ 154 µM); with Enterobacter cloacae [4], above 125 µg/mL; in the assay on Staphylococcus aureus [5] it was 63 µg/mL. For the same molecule, the MIC against Staphylococcus aureus [6] was 2 µg/mL (≈ 4.9 µM); in the assay with Enterobacter cloacae [7] it was above 125 µg/mL; against Morganella morganii, 125 µg/mL (≈ 306 µM); with Staphylococcus aureus [8] it was 0.13 µg/mL (≈ 0.318 µM); with Streptococcus pyogenes, 2 µg/mL (≈ 4.9 µM); in the assay on Serratia marcescens it was above 125 µg/mL. Also, the MIC against Streptococcus pneumoniae stood at 0.25 µg/mL (≈ 0.612 µM); against Escherichia coli [9], 125 µg/mL (≈ 306 µM); against Klebsiella pneumoniae [10] it was 125 µg/mL (≈ 306 µM); against Proteus mirabilis [11] it was 16 µg/mL (≈ 39.2 µM); in the assay on Proteus mirabilis [12], 32 µg/mL (≈ 78.3 µM).
For the molecule `COC(=O)/C=C1/SC2C(NC(=O)Cc3cccs3)C(=O)N2C(C(=O)O)=C1C` (stereo unspecified), the MIC in the assay with Providencia rettgeri [1] is 4 µg/mL (≈ 9.79 µM); with Enterococcus faecalis it was 8 µg/mL (≈ 19.6 µM); in the assay on Klebsiella pneumoniae [2] it was above 125 µg/mL; in the assay on Escherichia coli [3], 125 µg/mL (≈ 306 µM); in the assay on Enterobacter cloacae [4], above 125 µg/mL; with Staphylococcus aureus [5], 63 µg/mL. Besides, the MIC is 1 µg/mL (≈ 2.45 µM) with Staphylococcus aureus [6]; above 125 µg/mL in the assay with Enterobacter cloacae [7]; 16 µg/mL (≈ 39.2 µM) against Morganella morganii; 0.06 µg/mL (≈ 0.147 µM) against Staphylococcus aureus [8]; 2 µg/mL (≈ 4.9 µM) in the assay with Streptococcus pyogenes; 4 µg/mL (≈ 9.79 µM) against Serratia marcescens. For the same molecule, the MIC against Streptococcus pneumoniae is 0.5 µg/mL (≈ 1.22 µM); in the assay with Escherichia coli [9], 125 µg/mL (≈ 306 µM); against Klebsiella pneumoniae [10], above 125 µg/mL; in the assay with Proteus mirabilis [11], 32 µg/mL (≈ 78.3 µM); with Proteus mirabilis [12], 4 µg/mL (≈ 9.79 µM).
`CC(=O)OCC1=C(C(=O)O)N2C(=O)[C@@H](NC(=O)Cc3cccs3)[C@H]2SC1` [CEPHALOTHIN]: the MIC is 32 µg/mL (≈ 80.7 µM) in the assay on Enterococcus faecalis; above 125 µg/mL with Klebsiella pneumoniae [2]; 16 µg/mL (≈ 40.4 µM) against Escherichia coli [3]; above 125 µg/mL against Enterobacter cloacae [4]; 63 µg/mL (≈ 159 µM) against Providencia rettgeri [13]; 2 µg/mL with Staphylococcus aureus [5]. Also, the MIC was 0.5 µg/mL (≈ 1.26 µM) in the assay with Staphylococcus aureus [6]; above 125 µg/mL in the assay with Enterobacter cloacae [7]; above 125 µg/mL with Morganella morganii; 0.06 µg/mL (≈ 0.151 µM) with Staphylococcus aureus [8]; 0.06 µg/mL (≈ 0.151 µM) against Streptococcus pyogenes; above 125 µg/mL in the assay with Serratia marcescens. The MIC was found to be 0.03 µg/mL (≈ 0.0757 µM) against Streptococcus pneumoniae; 32 µg/mL (≈ 80.7 µM) against Escherichia coli [9]; 16 µg/mL (≈ 40.4 µM) in the assay on Klebsiella pneumoniae [10]; 1 µg/mL (≈ 2.52 µM) against Proteus mirabilis [11]; 8 µg/mL (≈ 20.2 µM) in the assay on Proteus mirabilis [12].

(Values after ChEMBL document CHEMBL1122813, “Synthesis and antibacterial activity of 2-[(methoxycarbonyl)methylene]cephalosporins” (1984).)
